In the library only some 0.99% were active in any assay of this set; here they are far more common.
GC-B act: GC-B (human) receptor activation; HEK293-GC-B cells, CNP EC30, cGMP TR-FRET; 0% at EC30 CNP, 100% saturating CNP; activation, % at 10 µM; 370,000 tested, 0.11% active;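 active means activation at 10 µM reaching about 35% in either raw or pattern-adjusted values, limit read from the data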
NSD2 inh: blocks human histone methyltransferase NSD2 | AID 743445 | O96028 | inhibition, % at 12.5 µM | 310,000 tested, 0.54% active | NSD2 peptide methylation, AlphaScreen, 120 min; in the data active means inhibition above about 50%
Target sequence (O96028 whole entry, looked up): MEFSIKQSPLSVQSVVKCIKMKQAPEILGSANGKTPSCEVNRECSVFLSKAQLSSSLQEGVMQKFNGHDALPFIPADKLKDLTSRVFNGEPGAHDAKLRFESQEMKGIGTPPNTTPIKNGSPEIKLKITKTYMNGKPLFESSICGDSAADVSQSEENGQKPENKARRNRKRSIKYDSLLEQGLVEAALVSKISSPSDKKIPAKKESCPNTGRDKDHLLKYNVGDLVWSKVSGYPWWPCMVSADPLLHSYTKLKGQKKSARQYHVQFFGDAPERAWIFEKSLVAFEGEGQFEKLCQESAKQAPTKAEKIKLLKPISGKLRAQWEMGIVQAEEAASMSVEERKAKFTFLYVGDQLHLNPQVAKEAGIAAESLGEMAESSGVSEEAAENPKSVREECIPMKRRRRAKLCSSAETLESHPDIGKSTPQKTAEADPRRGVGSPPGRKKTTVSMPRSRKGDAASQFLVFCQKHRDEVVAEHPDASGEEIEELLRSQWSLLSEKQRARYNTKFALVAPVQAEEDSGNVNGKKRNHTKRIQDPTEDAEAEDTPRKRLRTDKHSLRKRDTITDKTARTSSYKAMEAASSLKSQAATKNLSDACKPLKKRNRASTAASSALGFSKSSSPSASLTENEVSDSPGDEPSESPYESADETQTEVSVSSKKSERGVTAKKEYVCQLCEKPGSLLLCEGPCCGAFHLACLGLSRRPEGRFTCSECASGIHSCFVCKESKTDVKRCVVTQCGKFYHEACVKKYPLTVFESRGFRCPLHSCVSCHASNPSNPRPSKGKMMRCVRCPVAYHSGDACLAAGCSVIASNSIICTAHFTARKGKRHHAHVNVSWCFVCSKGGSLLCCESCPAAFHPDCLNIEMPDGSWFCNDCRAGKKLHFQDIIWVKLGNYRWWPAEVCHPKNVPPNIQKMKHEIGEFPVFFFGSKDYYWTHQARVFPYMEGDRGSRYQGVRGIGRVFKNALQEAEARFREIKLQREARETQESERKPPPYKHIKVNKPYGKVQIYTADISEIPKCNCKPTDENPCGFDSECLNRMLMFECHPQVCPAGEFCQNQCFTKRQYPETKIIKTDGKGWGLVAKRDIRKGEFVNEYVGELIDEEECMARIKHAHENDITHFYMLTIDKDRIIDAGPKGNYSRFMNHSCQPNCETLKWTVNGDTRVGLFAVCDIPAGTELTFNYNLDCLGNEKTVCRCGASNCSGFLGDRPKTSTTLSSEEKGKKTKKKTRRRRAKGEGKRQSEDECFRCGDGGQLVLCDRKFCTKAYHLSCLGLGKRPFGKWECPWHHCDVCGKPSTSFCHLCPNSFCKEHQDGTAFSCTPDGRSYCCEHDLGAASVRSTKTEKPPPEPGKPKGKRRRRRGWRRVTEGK
CASP6 VEID inh: caspase-6 (human) enzyme inhibition | P55212 | purified caspase-6, Z-VEID-R110 cleavage fluorescence | inhibition, % at 12.5 µM | 350,000 tested, 0.53% active | AID 686996;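 active means mean inhibition across replicates at least about 35%, with every replicate also reaching that limit, limit read from the data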;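 further: 0% = median of neutral control wells and 100% = no fluorescence left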
FN deposit inh: fibronectin deposition inhibition | AH1F fibroblasts, Alexa488-fibronectin deposition fluorescence, overnight | inhibition, % at 12.6 µM | 350,000 tested, 0.086% active | AID 743247;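 active means mean inhibition across replicates of 30% or more, regardless of how many single replicates reach that level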;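 further: positive control wells lacked labelled fibronectin entirely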
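Assay system: AH1F fibroblasts / Quantity: 10000 cells per well / Medium: DMEM plus 2% serum, read in PBS / Reagent: labelled fibronectin 24 nM / Dosing: single dose, pinned / Times: 1 h cell attachment, overnight exposure to compound and label / Signal: fluorescence, ex 485 nm, em 525 nm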
CaV13 FRET inh: Primary screen for inhibitors of IQ motif and Ca2+-dependent inactivation inhibitor domain binding in CACNA1D, Förster resonance energy transfer in living cells, …; inhibition, % at 12.3 µM; HEK cells, CFP/YFP FRET ICDI-IQ, plate reader, 10 min; percent FRET-ratio fall versus neutral wells; 340,000 tested, 0.098% active;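 active means mean replicate inhibition of at least 30% and at least 1% of replicates passing that level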;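 further: 0% = median of the neutral control wells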
NPR1 activator: GC-A (human) enzyme activation | P16066 | HEK293 GC-A cells, cGMP TR-FRET, EC30 ANP; 0% at EC30 ANP, 100% saturating ANP | activation, % at 10 µM | 370,000 tested, 0.14% active | AID 1671463; in the data active means activation above about 40%
An asterisk follows results filed as active; nt = not tested or not shown; + = active, no number.

SMILES	GC-B act	NSD2 inh	CASP6 VEID inh	FN deposit inh	CaV13 FRET inh	NPR1 activator
CCc1ccc2[nH]cc(S(=O)(=O)c3ccc(C)c(C)c3)c(=O)c2c1	-5.6	0.4	-0.6	nt	-3.1	-1.9
CCN1/C(=C/c2sc(-c3ccccc3C)c[n+]2C)Sc2ccccc21	-2.2	3.1	0.5	-7.2	+	-9.1
CO[C@@H]1CN(C)C(=O)c2ccc(NC(=O)C3CCOCC3)cc2OC[C@@H](C)N(C(C)=O)C[C@H]1C	nt	nt	-2.0	9.5	nt	nt
COc1ccccc1/C=N/Nc1nc(C)cc(=O)[nH]1	7.2	9.6	4.2	-7.2	40.3*	-3.8
O=[N+]([O-])c1ccccc1S(=O)(=O)Nc1nc2ccccc2s1	2.3	-1.1	43.8*	10.7	-5.4	0.3
Cn1c(=NC(=O)CS(=O)(=O)c2ccccc2)sc2cc(F)ccc21	-0.8	-0.1	0.3	-3.0	-4.7	-0.1
CCOc1ccc(-n2c(SCC(=O)Nc3nccs3)nnc2-c2ccoc2C)cc1	-6.5	-2.2	-7.2	8.7	178.6*	-8.8
O=C1C(Nc2ccccc2)=C(N2CCCCC2)C(=O)c2ccccc21	0.6	93.6*	nt	nt	-6.8	-1.6
CCCCNC(=S)N1CCN(CC)CC1	0.6	3.9	44.6*	3.8	-2.7	0.5
CNC[C@@H]1OCCCC[C@H](C)Oc2ccc(N)cc2C(=O)N([C@@H](C)CO)C[C@H]1C	nt	nt	0.4	nt	nt	nt
C[C@H](CO)N1C[C@H](C)[C@@H](CN(C)C(=O)c2ccc(F)cc2)Oc2ncc(C#CC3CC3)cc2C1=O	nt	nt	0.3	nt	nt	nt
CC(C)(C)c1ccc(C(=O)Nn2c(CCC(=O)O)ccc2-c2cccs2)cc1	-0.5	5.1	39.3*	nt	-6.7	-1.5
COc1ccc(/C=C2\Sc3ccc(C(=O)NC4CC4)cc3N(C)C2=O)cc1OC	38.7*	2.2	1.4	7.6	-7.2	29.5
CC(C)NC(=O)N(C)C[C@H]1OCc2ccccc2-c2ccccc2C(=O)N([C@H](C)CO)C[C@@H]1C	nt	nt	nt	4.7	nt	nt
CCOc1cc(/C=C2\C(=O)ON=C2C)ccc1OCc1ccccc1	45.9*	6.1	nt	-0.5	-5.7	37.8
CCC(C)(C)n1nnnc1C(c1cc2ccc(OC)cc2[nH]c1=O)N1CCc2ccccc2C1 (stereo unspecified)	0.3	-0.9	nt	4.8	-3.7	-4.0
CC1(C(=O)NNC(=O)c2ccc(=O)oc2)CC1Br (stereo unspecified)	-2.4	7.4	41.5*	6.1	-1.6	-3.2
C[C@@H](NC(=O)C[C@@H]1CC[C@H]2[C@@H](COC[C@H](O)CN2Cc2cc(F)ccc2F)O1)c1ccccc1	nt	nt	1.4	-6.8	nt	nt
Cc1ccccc1N1C(=O)Cc2ccccc2C1=O	3.3	4.6	54.3*	-2.6	-2.8	3.0
COc1ccc(N(C)S(=O)(=O)c2cccc(C(=O)NCC(c3cccs3)N(C)C)c2)cc1 (stereo unspecified)	-2.5	2.0	40.0*	9.8	-5.7	-1.5
CC(NC(=S)NC1CCCCC1)c1ccc(C(C)(C)C)cc1 (stereo unspecified)	-1.6	4.6	41.7*	-11.4	-3.5	-2.6
O=C(CSc1nc2ccccc2c(=O)[nH]1)c1ccc(O)c(O)c1	-8.4	nt	70.4*	nt	-9.1	-3.0
O=C(c1cccnc1)N1C[C@@H]2[C@H](c3ccccc31)[C@H](CO)N2CC1CCCCC1	nt	nt	-0.4	nt	nt	nt
COc1cccc(NS(=O)(=O)c2ccc3c(c2)NC(=O)CC(=O)N3)c1	5.5	-1.3	99.0*	-0.5	-2.6	-1.5
CCCCC[C@@H](/C=C/C1C(=O)C=C[C@H]1C/C=C\CCCC(=O)O)OC(C)=O (stereo partly specified)	-3.6	nt	47.6*	-1.8	-4.7	-5.4
SMILES	GC-B act	NSD2 inh	CASP6 VEID inh	FN deposit inh	CaV13 FRET inh	NPR1 activator
CC[C@H](C)[C@@H]1NC(=O)[C@@H](CC(C)C)NC(=O)[C@H](C(C)C)NC(=O)[C@H]2CSSC[C@H](NC1=O)C(=O)N2	-5.3	nt	-3.7	34.4*	-5.4	-2.0
CNC[C@H]1Oc2c(NC(=O)c3ccc(-c4nccs4)cc3)cccc2C(=O)N([C@H](C)CO)C[C@H]1C	nt	nt	-0.5	7.0	nt	nt
CCOC(=O)C1=C(C)NC(C)=C(C(=O)OC)C1c1cccc([N+](=O)[O-])c1 (stereo unspecified)	-7.5	nt	nt	1.3	-5.7	-11.2
COC(=O)c1ccccc1NC(=O)c1cc(-c2ccco2)on1	0.8	2.3	65.9*	5.9	-3.1	-0.2
C[C@@H]1CN([C@H](C)CO)C(=O)c2cc(-c3ccc(F)cc3)cnc2O[C@@H]1CN(C)CC1CCCC1	nt	nt	-1.9	-3.5	nt	nt
Cc1cc(Cc2ccc(N)c(C)c2)ccc1N	8.7	-1.2	-1.0	-23.1	-1.3	-1.1
Oc1ccc(N=Cc2ccc(OCc3ccccc3)cc2)cc1	3.1	78.9*	8.1	-4.2	-3.5	1.8
Nc1ccc(O)c2c1C(=O)c1ccccc1C2=O	-17.0	nt	12.8	nt	nt	-4.0
N#Cc1ccc(-c2nc3ccc(Br)cn3c2Cc2cccc(F)c2)cc1	17.9	nt	-1.5	-3.0	-3.5	18.4
COC(=O)c1ccccc1NC(=O)c1cc(-c2cccs2)on1	0.4	-0.7	1.7	nt	-7.8	-4.0
C[C@H]1CN([C@@H](C)CO)C(=O)c2cc(NS(C)(=O)=O)ccc2O[C@H]1CN(C)S(=O)(=O)c1cccs1	nt	nt	-1.3	-3.6	nt	nt
CCC(=O)/C=C1/Sc2ccccc2N1CC	1.0	nt	nt	nt	-0.5	-2.5
O=C1c2ccccc2C(=O)c2c(NCCCN(CCO)CCO)cccc21	-13.7	29.3	-6.4	nt	-6.4	2.5
CCCC#Cc1cnc2c(c1)C(=O)N([C@@H](C)CO)C[C@H](C)[C@@H](CN(C)S(=O)(=O)c1cccc(OC)c1)O2	nt	nt	-0.8	nt	nt	nt
CN(C)CC(=O)Nc1ccc2c(c1)[C@@H]1C[C@H](CC(=O)N(C)C)O[C@H](CO)[C@@H]1O2	nt	nt	-1.1	-1.5	nt	nt
O=S(=O)(N[C@H]1CC[C@@H](CCn2cc(-c3ccccc3F)nn2)O[C@@H]1CO)c1ccc(F)cc1	nt	nt	2.1	nt	nt	nt
O=C(COC(=O)c1cc([N+](=O)[O-])ccc1NCCO)Nc1cccnc1Cl	57.1*	4.6	11.1	nt	-5.9	55.9*
Cc1ccc(S(=O)(=O)c2ccc([N+](=O)[O-])cn2)cc1	4.2	nt	13.8	8.9	-4.4	9.4
CN(C)c1ccc(C(=O)N2CCNC(=O)C2CC(=O)Nc2ccc(F)cc2)cc1 (stereo unspecified)	2.7	1.7	8.2	nt	nt	0.4
O=C(OC(C(=O)NCc1cccs1)c1ccccn1)c1cccs1 (stereo unspecified)	4.5	-1.1	nt	-2.9	-5.1	4.8
C/C=C/c1cnc2c(c1)C(=O)N([C@@H](C)CO)C[C@@H](C)[C@H](CN(C)Cc1ccc3c(c1)OCO3)O2	nt	nt	nt	-2.2	nt	nt

Assay outcomes as filed in PubChem BioAssay.
